According to ChEMBL document CHEMBL4706586, “Structure-activity relationships for a series of (Bis(4-fluorophenyl)methyl)sulfinylethyl-aminopiperidines and -piperidine amines at the dopamine transporter: Bioisosteric replacement of the piperazine improves metabolic stability” (Eur J Med Chem, 2020):

Assays:
[1] = molecular target: Sigma non-opioid intracellular receptor 1 (Cavia porcellus, UniProt Q60492); experiment: Displacement of [3H](+)-pentazocine from sigma 1 receptor in guinea pig brain cortex membranes after 120 mins by scintillation counting analysis; type: cell membranes, Membrane
Chain of Sigma non-opioid intracellular receptor 1 (Q60492 whole entry): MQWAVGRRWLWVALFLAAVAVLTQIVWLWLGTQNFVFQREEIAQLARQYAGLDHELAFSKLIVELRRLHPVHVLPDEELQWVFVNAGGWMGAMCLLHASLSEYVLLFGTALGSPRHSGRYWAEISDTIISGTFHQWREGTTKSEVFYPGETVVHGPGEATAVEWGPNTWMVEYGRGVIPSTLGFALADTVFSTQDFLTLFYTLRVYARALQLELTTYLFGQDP
Summary of the method: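 Male guinea pig cortex membranes in 10 mM Tris-HCl/0.32 M sucrose pH 7.4, 5.0 mg/well original wet weight; [3H](+)-pentazocine 3 nM final; inhibitor serial dilutions in 30% DMSO vehicle, triplicate; 120 min at RT; nonspecific with 10 μM PRE084 or (+)-pentazocine.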

[2] = Displacement of [3H]-Nisoxetine from NET in Sprague-Dawley rat frontal cortex membrane after 180 mins by microbeta scintillation counting method; type: cell membranes
[3] = molecular target: Sodium-dependent serotonin transporter (Rattus norvegicus, UniProt P31652); experiment: Displacement of [3H]citalopram from SERT in Sprague-Dawley rat midbrain membranes incubated for 60 mins by microbeta scintillation counting method; type: cell membranes, Membrane
Chain of Sodium-dependent serotonin transporter (P31652 whole entry): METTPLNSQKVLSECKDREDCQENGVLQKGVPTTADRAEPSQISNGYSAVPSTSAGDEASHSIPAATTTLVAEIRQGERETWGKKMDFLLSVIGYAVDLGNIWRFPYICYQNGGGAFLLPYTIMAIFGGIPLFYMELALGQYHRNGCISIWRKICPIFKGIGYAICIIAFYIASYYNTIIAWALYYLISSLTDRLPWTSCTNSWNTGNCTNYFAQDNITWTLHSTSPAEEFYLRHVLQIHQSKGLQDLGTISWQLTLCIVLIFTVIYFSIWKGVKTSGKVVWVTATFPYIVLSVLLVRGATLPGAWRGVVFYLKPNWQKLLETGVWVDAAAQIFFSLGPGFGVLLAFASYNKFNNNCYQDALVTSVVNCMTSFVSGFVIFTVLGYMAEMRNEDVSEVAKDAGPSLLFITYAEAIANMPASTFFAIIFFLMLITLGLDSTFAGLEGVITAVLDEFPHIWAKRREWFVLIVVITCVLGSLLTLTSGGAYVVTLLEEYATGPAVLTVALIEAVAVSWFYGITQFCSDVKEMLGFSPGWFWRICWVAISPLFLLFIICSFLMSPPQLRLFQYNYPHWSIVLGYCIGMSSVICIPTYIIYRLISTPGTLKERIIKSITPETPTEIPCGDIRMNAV

[4] = Selectivity ratio of Ki for sigma 1 receptor in guinea pig brain cortex membranes to Ki for DAT in Sprague-Dawley rat striatum membranes; type: cell membranes
Rattus norvegicus = organism: Rattus norvegicus; experiment: Selectivity ratio of Ki for SERT in Sprague-Dawley rat midbrain membranes to Ki for DAT in Sprague-Dawley rat striatum membranes
D(2) dopamine receptor = D(2) dopamine receptor (Homo sapiens, UniProt P14416); experiment: Displacement of [3H]-N-methylspiperone from human D2L receptor expressed in HEK293 cell membranes measured after 60 mins by microbeta scintillation counting method; design: species or system Membrane
Chain of D(2) dopamine receptor (P14416 whole entry): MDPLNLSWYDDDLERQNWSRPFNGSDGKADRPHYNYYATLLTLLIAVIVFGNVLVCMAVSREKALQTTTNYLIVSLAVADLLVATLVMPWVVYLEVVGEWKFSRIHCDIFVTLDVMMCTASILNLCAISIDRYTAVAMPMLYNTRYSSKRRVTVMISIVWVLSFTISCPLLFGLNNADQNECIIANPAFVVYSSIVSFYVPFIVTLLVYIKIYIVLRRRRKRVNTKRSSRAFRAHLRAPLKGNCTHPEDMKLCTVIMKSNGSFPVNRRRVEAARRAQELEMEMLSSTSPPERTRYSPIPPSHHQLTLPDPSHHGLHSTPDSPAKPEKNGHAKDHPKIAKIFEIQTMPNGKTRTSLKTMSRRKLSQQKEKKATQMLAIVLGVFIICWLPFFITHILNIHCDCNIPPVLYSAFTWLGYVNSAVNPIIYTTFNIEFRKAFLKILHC
Summary of the method: (§1)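 Membranes from HEK293 cells stably expressing human D2LR, D3R or D4.4R; 20 μg/well protein (D2LR, D3R) or 30 μg/well (D4.4R); [3H]-N-methylspiperone 0.4 nM final; half-log dilutions in 30% DMSO, triplicate; 60 min RT; nonspecific 10 μM (+)-butaclamol.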

D(3) dopamine receptor = D(3) dopamine receptor (Homo sapiens, UniProt P35462); experiment: Displacement of [3H]-N-methylspiperone from human D3 receptor expressed in HEK293 cell membranes measured after 60 mins by microbeta scintillation counting method; design: species or system Membrane; summary of the method: as §1
Chain of D(3) dopamine receptor (P35462 whole entry): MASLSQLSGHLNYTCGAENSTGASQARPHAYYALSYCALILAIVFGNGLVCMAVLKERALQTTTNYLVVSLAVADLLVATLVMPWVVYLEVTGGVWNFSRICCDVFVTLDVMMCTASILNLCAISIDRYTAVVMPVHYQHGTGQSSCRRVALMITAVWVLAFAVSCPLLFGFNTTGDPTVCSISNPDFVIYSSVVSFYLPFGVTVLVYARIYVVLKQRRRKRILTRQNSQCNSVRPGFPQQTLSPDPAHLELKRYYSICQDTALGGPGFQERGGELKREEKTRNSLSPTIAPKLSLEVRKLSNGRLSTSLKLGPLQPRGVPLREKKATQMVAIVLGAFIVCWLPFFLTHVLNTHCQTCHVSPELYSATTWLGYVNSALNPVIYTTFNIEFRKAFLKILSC

[5] = molecular target: Sodium-dependent dopamine transporter (Rattus norvegicus, UniProt P23977); experiment: Displacement of [3H]WIN35428 from DAT in Sprague-Dawley rat striatal membranes incubated for 120 mins by microbeta scintillation counting method; type: cell membranes, Striatum, Membrane
Chain of Sodium-dependent dopamine transporter (P23977 whole entry): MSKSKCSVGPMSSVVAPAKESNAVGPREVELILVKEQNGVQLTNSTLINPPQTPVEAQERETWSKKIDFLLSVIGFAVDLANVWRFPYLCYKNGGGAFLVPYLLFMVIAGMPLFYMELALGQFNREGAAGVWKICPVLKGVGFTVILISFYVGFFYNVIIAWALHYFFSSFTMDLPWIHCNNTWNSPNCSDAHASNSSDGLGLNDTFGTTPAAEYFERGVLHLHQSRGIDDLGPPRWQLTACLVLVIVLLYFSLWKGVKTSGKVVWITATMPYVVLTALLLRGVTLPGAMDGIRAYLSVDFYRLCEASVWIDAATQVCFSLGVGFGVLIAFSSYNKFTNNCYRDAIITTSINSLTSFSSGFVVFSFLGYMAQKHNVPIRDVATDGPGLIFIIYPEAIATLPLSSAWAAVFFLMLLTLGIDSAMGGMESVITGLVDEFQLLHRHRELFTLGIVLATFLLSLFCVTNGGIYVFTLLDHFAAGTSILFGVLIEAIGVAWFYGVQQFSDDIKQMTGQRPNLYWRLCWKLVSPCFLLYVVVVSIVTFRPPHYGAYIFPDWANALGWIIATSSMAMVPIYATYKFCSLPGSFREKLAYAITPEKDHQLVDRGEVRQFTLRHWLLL

D(4) dopamine receptor = molecular target: T1, D(4) dopamine receptor (Homo sapiens, UniProt P21917); experiment: Displacement of [3H]-N-methylspiperone from human D4.4 receptor expressed in HEK293 cell membranes measured after 60 mins by microbeta scintillation counting method; design: species or system Membrane; summary of the method: as §1
T1 sequence (P21917 whole entry): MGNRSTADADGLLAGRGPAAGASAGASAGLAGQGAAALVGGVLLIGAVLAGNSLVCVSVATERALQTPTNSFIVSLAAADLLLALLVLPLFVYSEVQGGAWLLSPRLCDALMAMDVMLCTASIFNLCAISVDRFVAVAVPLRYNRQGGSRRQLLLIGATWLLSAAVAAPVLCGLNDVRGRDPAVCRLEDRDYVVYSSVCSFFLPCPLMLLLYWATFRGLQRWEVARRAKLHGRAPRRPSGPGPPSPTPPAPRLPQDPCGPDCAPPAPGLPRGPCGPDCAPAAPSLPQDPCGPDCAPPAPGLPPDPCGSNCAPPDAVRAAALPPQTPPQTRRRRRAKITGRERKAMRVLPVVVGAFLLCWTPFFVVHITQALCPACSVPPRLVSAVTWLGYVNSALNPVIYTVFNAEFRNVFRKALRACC

[6] = Metabolic stability in rat liver microsomes assessed as compound remaining at 10 uM incubated for 60 mins in presence of NADPH regenerating system by LC-MS/MS analysis; type: ADME, Microsome; details: 1 h
[7] = Metabolic stability in rat liver microsomes assessed as compound remaining at 10 uM in presence of NADPH regenerating system by LC-MS/MS analysis; type: ADME, Microsome

Structure (SMILES): O=C(c1cc2ccccc2o1)N1CCC(NCCSC(c2ccc(F)cc2)c2ccc(F)cc2)CC1
- Ki [1]: 304 nM

Structure (SMILES): CC(O)CN1CCN(CC[S+]([O-])C(c2ccc(F)cc2)c2ccc(F)cc2)CC1 (stereo not given)
- Ki [1]: 454 nM
- Ki [2]: > 100000 nM
- Ki [3]: 97800 nM

Structure (SMILES): CC(O)CN1[C@H](C)CN(CCSC(c2ccc(F)cc2)c2ccc(F)cc2)C[C@@H]1C (stereo not given in full)
- Ratio Ki [4]: 0.243
- Ratio Ki (Rattus norvegicus): 641
- Ki (D(2) dopamine receptor): 11900 nM
- Ki (D(3) dopamine receptor): 1470 nM

Structure (SMILES): O=C(c1ccccc1F)N1CCC(NCC[S+]([O-])C(c2ccc(F)cc2)c2ccc(F)cc2)CC1 (stereo not given)
- Ki [5]: 604 nM
- Ratio Ki [4]: 2.16
- Ki [1]: 1310 nM
- Ratio Ki (Rattus norvegicus): 23.5
- Ki [3]: 14200 nM

Structure (SMILES): NC(=O)C[S@+]([O-])C(c1ccc(F)cc1)c1ccc(F)cc1
- Ki [5]: 2970 nM
- Ratio Ki [4]: > 34
- Ki [1]: > 100000 nM
- Ratio Ki (Rattus norvegicus): 5.05
- Ki [3]: 15000 nM

Structure (SMILES): CC(C)(C)C(=O)N1CCC(NCC[S+]([O-])C(c2ccc(F)cc2)c2ccc(F)cc2)CC1 (stereo not given)
- Ratio Ki [4]: 1.1
- Ki [1]: 11200 nM
- Ratio Ki (Rattus norvegicus): 3.14

Structure (SMILES): O=C(c1cc2ccccc2[nH]1)N1CCC(NCCSC(c2ccc(F)cc2)c2ccc(F)cc2)CC1
- Ki [5]: 177 nM
- Ki [1]: 1130 nM

Structure (SMILES): [O-][S+](CCN1CCN(CC(O)Cc2ccccc2)CC1)C(c1ccc(F)cc1)c1ccc(F)cc1 (stereo not given)
- Ki [5]: 2.6 nM
- Ki [1]: 41.6 nM
- Ki [3]: 12700 nM

Structure (SMILES): OC(CNC1CCN(CCSC(c2ccc(F)cc2)c2ccc(F)cc2)CC1)Cc1ccccc1 (stereo not given)
- Ki (D(4) dopamine receptor): 2670 nM
- Stabilty [6]: 69%
- Stabilty [7]: 100%
- Ratio Ki [4]: 1.84
- Ki [1]: 88 nM
- Ratio Ki (Rattus norvegicus): 1.4
- Ki (D(2) dopamine receptor): 2270 nM
- Ki (D(3) dopamine receptor): 701 nM

Structure (SMILES): Fc1ccc(C(SCCNC2CCN(Cc3ccc(C(F)(F)F)cc3)CC2)c2ccc(F)cc2)cc1
- Ki [1]: 186 nM

Structure (SMILES): CN(CC[S+]([O-])C(c1ccc(F)cc1)c1ccc(F)cc1)C1CCN(C(=O)c2ccccc2F)CC1 (stereo not given)
- Ki [5]: 7380 nM
- Ratio Ki [4]: 0.07
- Ki [1]: 516 nM
- Ratio Ki (Rattus norvegicus): 34
- Ki [3]: 251000 nM

Structure (SMILES): OC(Cc1ccccc1)CN1CCC(NCCSC(c2ccc(F)cc2)c2ccc(F)cc2)CC1 (stereo not given)
- Ki (D(4) dopamine receptor): 2200 nM
- Stabilty [6]: 74%
- Stabilty [7]: 100%
- Ki [5]: 31.4 nM
- Ki [1]: 309 nM
- Ki [2]: 585 nM
- Ki (D(2) dopamine receptor): 4020 nM
- Ki (D(3) dopamine receptor): 691 nM

Structure (SMILES): Fc1ccc(CNC2CCN(CCSC(c3ccc(F)cc3)c3ccc(F)cc3)CC2)cc1
- Ratio Ki [4]: 0.74
- Ki [1]: 41.4 nM
- Ratio Ki (Rattus norvegicus): 4.79

Structure (SMILES): [O-][S+](CCNC1CCN(CC(O)Cc2ccccc2)CC1)C(c1ccc(F)cc1)c1ccc(F)cc1 (stereo not given)
- Stabilty [6]: 22%
- Stabilty [7]: 100%
- Ratio Ki [4]: 3.82
- Ki [1]: 351 nM
- Ratio Ki (Rattus norvegicus): 6.53
- Ki (D(2) dopamine receptor): 6610 nM
- Ki (D(3) dopamine receptor): 5500 nM

Structure (SMILES): CN(CCSC(c1ccc(F)cc1)c1ccc(F)cc1)C1CCN(C(=O)c2ccccc2F)CC1
- Ki [5]: 222 nM
- Ratio Ki [4]: 0.03
- Ki [1]: 5.87 nM
- Ratio Ki (Rattus norvegicus): 4.47
- Ki [3]: 992 nM

Structure (SMILES): Fc1ccc(C(SCCN2CCC(NCc3ccc(Cl)cc3)CC2)c2ccc(F)cc2)cc1
- Ratio Ki [4]: 0.72
- Ki [1]: 62.4 nM
- Ratio Ki (Rattus norvegicus): 4.59

Structure (SMILES): O=C(c1ccccc1F)N1CCC(NCCSC(c2ccc(F)cc2)c2ccc(F)cc2)CC1
- Ki [5]: 46.1 nM
- Ratio Ki [4]: 0.08
- Ki [1]: 3.57 nM
- Ratio Ki (Rattus norvegicus): 7.61
- Ki [3]: 351 nM

Structure (SMILES): NC(=O)C[S@@+]([O-])C(c1ccc(F)cc1)c1ccc(F)cc1
- Ki [5]: 4830 nM
- Ratio Ki [4]: > 21
- Ki [1]: > 100000 nM
- Ratio Ki (Rattus norvegicus): 8.05
- Ki [3]: 38900 nM

Structure (SMILES): O=C(c1ccccc1)N1CCC(NCC[S+]([O-])C(c2ccc(F)cc2)c2ccc(F)cc2)CC1 (stereo not given)
- Ki [1]: 585 nM

Structure (SMILES): CC(C)(C)CN1CCC(NCCSC(c2ccc(F)cc2)c2ccc(F)cc2)CC1
- Ratio Ki [4]: 1.13
- Ki [1]: 315 nM
- Ratio Ki (Rattus norvegicus): 3.39
